Bioassay records (PubChem BioAssay)
This is a sample that favours compounds with a hit; in the whole collection about 2.1% have one here.
thrombin 1536 – inhibitors of human thrombin | inhibition, % at 5 µM | alpha-thrombin, Boc-VPR-AMC fluorogenic substrate cleavage | P00734 | 0.26% of 220,000 active;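 active = inhibition at or above 40%; inactive = inhibition below 40%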;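 note: 0% = enzyme with no compound and 100% = wells without enzyme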
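Material: human alpha-thrombin protein. Incubation: reaction at ambient temperature. Technique: fluorescence of released AMC, ex 355 nm, em 460 nm. Control set: no-compound enzyme wells and no-enzyme blanks. Also added: Boc-VPR-AMC substrate, 15 µM final. Buffer or medium: pH 7.5 Tris (50 mM) with NaCl 150 mM, Tween 20 0.05%.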
KLK5 inh – inhibitors of human kallikrein 5 | recombinant hK5, fluorogenic AMC substrate cleavage | 0.59% of 210,000 active | inhibition, % at 5 µM | Q9Y337;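 active = inhibition of 40% or more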;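 note: 0% = enzyme controls without compound and 100% = no-enzyme blanks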
FXIIa inh 1536 – blocks human coagulation factor XIIa protease activity | P00748 | inhibition, % at 5 µM | 0.3% of 220,000 active | purified FXIIa, Boc-QGR-AMC fluorogenic substrate, 2 h | AID 800; in the data active = inhibition above about 40%;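 note: 0% = enzyme with no compound and 100% = blank without enzyme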
EP2 mod – modulates human prostaglandin E2 receptor EP2 signaling; EP2-expressing cells, cAMP HTRF FRET, PGE2 co-stimulation; induction, % at 25 µM; 0.83% of 260,000 active;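 active = compounds whose cAMP rise, as percent of the full-agonist control response, exceeds 60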;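 note: rat C6 glioma line stably carrying human EP2 under a CMV promoter; the protocol text gives 20 µM as final concentration; 100% = response of wells given 1 µM PGE2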
FXIa inh 1536 – blocks human coagulation factor XIa protease activity; purified FXIa, Boc-Glu-Ala-Arg-AMC fluorogenic substrate; 0.14% of 220,000 active; P03951; inhibition, % at 5 µM; AID 798;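 active = inhibition of at least 40%; inactive = inhibition below 40%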;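 note: fluorescence of freed AMC excited at 355 nm; 0% = enzyme without compound and 100% = no enzyme blank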
Target sequence (P03951 19-387 limits assumed): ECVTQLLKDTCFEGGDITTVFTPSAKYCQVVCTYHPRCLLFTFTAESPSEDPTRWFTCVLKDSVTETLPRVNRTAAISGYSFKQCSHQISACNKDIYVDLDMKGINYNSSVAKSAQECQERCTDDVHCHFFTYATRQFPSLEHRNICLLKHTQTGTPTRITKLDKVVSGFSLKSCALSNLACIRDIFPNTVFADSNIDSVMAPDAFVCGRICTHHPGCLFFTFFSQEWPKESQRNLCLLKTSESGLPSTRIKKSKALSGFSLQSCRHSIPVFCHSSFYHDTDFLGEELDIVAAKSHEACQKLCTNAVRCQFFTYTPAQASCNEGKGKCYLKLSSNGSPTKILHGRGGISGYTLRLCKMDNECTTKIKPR
Target sequence (P03951 388-625 limits assumed): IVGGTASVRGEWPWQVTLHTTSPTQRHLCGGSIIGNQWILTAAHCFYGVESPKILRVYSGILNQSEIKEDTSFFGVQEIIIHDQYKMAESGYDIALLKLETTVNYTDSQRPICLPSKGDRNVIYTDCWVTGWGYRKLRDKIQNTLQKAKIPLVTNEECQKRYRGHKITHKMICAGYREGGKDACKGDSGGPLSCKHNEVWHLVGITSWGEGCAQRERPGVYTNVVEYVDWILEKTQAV
EP2 antag – blocks the human prostaglandin E2 receptor EP2; 0.52% of 260,000 active; inhibition, % at 25 µM; C6 glioma cells expressing human EP2, cAMP TR-FRET; cells stimulated with saturating PGE2; P43116; AID 1422;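 active = percent inhibition above 40 after rounding to a whole number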;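 note: rat C6 glioma host cells with rolipram phosphodiesterase inhibitor present; the protocol text gives 20 µM as final concentration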
* hit, by the source's call; nt = no result given; ! = not active in a repeat.

SMILES	thrombin 1536	KLK5 inh	FXIIa inh 1536	EP2 mod	FXIa inh 1536	EP2 antag
O=[N+]([O-])c1ccc(OCCO)c(P(=O)(c2ccccc2)c2ccccc2)c1	7	33	24	17	70*	6
COc1ccccc1CN(CC(=O)NCc1ccco1)C(=O)CNS(=O)(=O)c1ccccc1	4	0	0	19	-3	3
O=c1oc(-c2ccccc2NS(=O)(=O)c2ccc3ccccc3c2)nc2ccccc12	28	59*	11	3	14	7
CCOC(=O)c1sc(NC(C)=O)nc1C	-3	-2	14	-2	2	26
CCOC(=O)C1=C(C)OC(N)=C(C#N)C1c1ccsc1 (stereo unspecified)	-2	-7	1	15	1	9
O=C(O)c1ccncc1.O=C(O)c1ccncc1.[NH2-].[NH2-].[Pt]	nt	nt	nt	-14	nt	51*
Cc1cc[n+](-c2[nH]c(=O)sc2/C=N/NC([S-])=Nc2ccccc2)cc1	0	-8	17	2	12	7
COc1cc(N=Nc2cccc(S(N)(=O)=O)c2)c2ccccc2c1N	4	-3	8	-51	0	79*!
C=CCn1c2cc(C)sc2c2cnn(CC(=O)NCc3ccco3)c(=O)c21	nt	nt	nt	-11	nt	nt
COc1ccc(C2C(=O)c3ccccc3C2=O)cc1OC	56*	18	17	-3	9	8
NC(=O)c1ccc[n+]([C@@H]2O[C@H](COP(=O)([O-])OP(=O)(O)OC[C@H]3O[C@@H](n4cnc5c(N)ncnc54)[C@H](OP(=O)(O)O)[C@@H]3O)[C@@H](O)[C@H]2O)c1	nt	nt	nt	71*	nt	10
CC(=O)[C@H]1CCC2C3CC=C4C[C@@H](O)CC[C@]4(C)C3CC[C@@]21C (stereo partly specified)	nt	nt	nt	10	nt	11
COC(=O)c1nc(NC(C)=O)n[nH]1	25	5	48*	0	0	8
Cc1cc2ncn(S(=O)(=O)N3CCOCC3)c2cc1C	80*	47*	18	11	3	6
COc1ccccc1-c1nnc(SCC(=O)OC2CCCCC2)n1C	nt	nt	nt	10	nt	8
COc1cc(OC)cc(C(=O)N2CCN(Cc3ccccc3C(F)(F)F)CC2)c1	7	12	40*	-14	2	2
COc1ccccc1C(=O)n1nc(-c2cccnc2)nc1NCc1ccccc1	nt	0	3	27	15	2
O=C1/C(=C/c2ccncc2)CCc2ccccc21	6	3	15	-16	3	2
CCCOc1cccc(C(=O)N(Cc2ccco2)C2CCS(=O)(=O)C2)c1 (stereo unspecified)	57*	22	15	10	9	0
Cc1cc2c3c(c1)C(C)(c1ccccc1)CC(C)(C)N3C(=O)C21C(C#N)=C(N)OC2=C1C(=O)CC(C)(C)C2 (stereo unspecified)	0	4	6	17	3	7
Cc1ncc(-c2ccncc2)c(C2CCCN(C(=O)C(C)C)C2)n1 (stereo unspecified)	nt	nt	nt	-34	nt	nt
CC(CCc1ccccc1)NC(=O)c1ccc(Cl)nc1 (stereo unspecified)	-2	0	-1	-13	-8	12
COc1ccc(NC(=O)CSc2nc(C)nc3sc(C)c(C)c23)c(OC)c1	nt	nt	nt	42	nt	11
O=C(c1ccncc1)N1CCN(C(=O)c2ccncc2)CC1	-3	0	9	4	5	5
Cc1cc(NC(=O)c2ccc(S(=O)(=O)N(C)CC3CCCO3)cc2)no1 (stereo unspecified)	-1	2	6	21	-1	5
SMILES	thrombin 1536	KLK5 inh	FXIIa inh 1536	EP2 mod	FXIa inh 1536	EP2 antag
C=C[C@]1(C)C[C@H](OC(=O)CO)[C@]2(C)C3C(=O)CC[C@]3(CC[C@H]2C)[C@H](C)[C@H]1O (stereo partly specified)	nt	nt	nt	-9	nt	56*
Cc1ccc(C)c2[nH]c(=O)c(CN(CCCN3CCCC3=O)S(=O)(=O)c3ccc(F)cc3)cc12	nt	nt	nt	-15	nt	10
CC[C@H](Cn1nnc2ccccc2c1=O)NC(=O)C1(c2ccccc2)CCCC1	nt	nt	nt	22	nt	nt
CCOC(=O)C1=C(CC)Nc2ccccc2N=C1NC(=O)CCN1C(=O)C2CCCCC2C1=O (stereo unspecified)	36	54*	24	-10	32	6
CCCc1c(-c2ccc(O)cc2)nn(-c2ccc(O)cc2)c1-c1ccc(O)cc1	1	1	9	-22	2	100*
Nc1ncnc2nc[nH]c12.Nc1ncnc2nc[nH]c12.[Cl][Pt]([Cl])([Cl])[Cl]	nt	nt	nt	19	nt	47*
Clc1ccc(Cn2ncc3c(N4CCCCC4)ncnc32)cc1	-1	-4	10	-8	7	17
COC(=O)[C@H](Cc1ccccc1)NC(=O)O[C@H]1C(=O)c2ccc(OC)cc2O[C@@H]1c1ccc2c(c1)OCO2	-4	-12	4	0	-2	51*
COc1ccc(CNC(=O)C2CCCN(S(=O)(=O)c3cc(C)ccc3OC)C2)cc1 (stereo unspecified)	-10	2	-4	12	-5	4
O=S(=O)([N-]c1nc2ccccc2nc1-n1cc[n+](Cc2ccccc2)c1)c1ccc(Cl)cc1	16	28	58*	35	60*	4
COc1ccc(NC(=O)CC2C(=O)N(C)C(=S)N2Cc2ccncc2)cc1 (stereo unspecified)	5	-12	4	11	0	6
CCOc1ccc(S(=O)(=O)n2ccc(C)n2)c2ccccc12	16	49*	16	16	6	6
COc1ccc2cc(C(c3nnnn3C3CCCC3)N3CCN(C)CC3)c(=O)[nH]c2c1 (stereo unspecified)	nt	nt	nt	1	nt	12
COCCNC(=O)Cn1cc(/C=C2/C(=O)NC(=O)N(c3ccc4ccccc4c3)C2=O)c2ccccc21	nt	nt	nt	-66	nt	10
COCCn1c(SCC(=O)Nc2sc(C)c(C)c2C#N)nnc1-c1ccc(OC)cc1	2	128*	-6	0	-12	8
COc1ccc(C)cc1N(C(=O)c1ccccc1)c1nc2ccccc2s1	-2	4	2	34	8	3
COc1ccccc1CC(=O)Nc1ccccc1C(=O)O	3	-20	12	8	7	4
COc1ccc2c(=O)c(C(=O)NN)c[nH]c2c1	nt	nt	nt	3	nt	13
Oc1ccc(O)cc1	nt	nt	nt	-34	nt	110*!
COc1ccc(/C=N/NC(=O)c2ccc(CN3C(=O)c4cccc5cccc3c45)cc2)cc1O	0	nt	12	-42	4	9
COc1cc(NS(=O)(=O)c2ccc(NC(=S)NC(=O)c3ccco3)cc2)nc(OC)n1	-45	-7	-2	-17	-5	21
COCCn1c(N)c(C(=S)NC(=O)c2cccs2)c(=O)[nH]c1=O	1	90*	35	1	18	4
CC1(C)N=C(N)N=C(N)N1c1cccc(OCc2cccc(N)c2)c1	nt	nt	nt	-2	nt	54*
Cc1ccc(S(=O)(=O)CC(c2ccccc2)N2CCCCC2)cc1 (stereo unspecified)	-1	3	nt	29	5	13
O=C(NCc1ccco1)c1ccc(-c2ccccc2Cl)o1	-7	5	6	-60	12	60*!
O=C(NCCCc1ccccc1)c1ccc(Br)o1	38	49*	20	-4	1	7
Nc1nc(-c2ccc(F)cc2)cc(C(F)(F)F)n1	0	4	17	4	7	4
O=C(CSc1nnc(-c2ccccc2)c(-c2ccccc2)n1)Nc1ncc(Cl)cc1Cl	-2	-4	3	28	1	4
O=C(N=c1ccn(-c2nc3ccccc3nc2NS(=O)(=O)c2ccc(Cl)cc2)cc1)c1cccs1	-8	-5	-1	21	-4	48*
